These results are taken from ChEMBL document CHEMBL5661979, “Pharmacological inhibition of BMK1 suppresses tumor growth through promyelocytic leukemia protein” (Cancer Cell, 2010).

In general, IC50 refers to the point on the concentration scale where inhibition reaches its midpoint. Low values mean greater potency, high ones weaker potency. As a reminder, the inhibition is the drop in the measured response relative to a control, in per cent. For orientation: AUC(0-inf) means the area under the concentration-time curve extrapolated to infinity. High values mean high exposure, low ones low exposure.

Data set [1] addresses T1, Ribosomal protein S6 kinase alpha-1 (Homo sapiens, UniProt Q15418). As to the kind of experiment: Inhibition of RSK1 domain 2 in human HeLa cells lysate pre incubated for 15 mins followed by ATP acyl phosphate probe addition and measured after 10 mins by LC-MS/MS analysis. Format: subcellular.
The target in another data set is Ephrin type-B receptor 4 (Homo sapiens, UniProt P54760). As to the kind of experiment: Inhibition of EphB4 in human HeLa cells lysate pre incubated for 15 mins followed by ATP acyl phosphate probe addition and measured after 10 mins by LC-MS/MS analysis. It is filed as subcellular.
Data set [2] has as its target Mitogen-activated protein kinase kinase kinase 20 (Homo sapiens, UniProt Q9NYL2). As to the kind of experiment: Inhibition of ZAK in human HeLa cells lysate pre incubated for 15 mins followed by ATP acyl phosphate probe addition and measured after 10 mins by LC-MS/MS analysis. It is filed as subcellular.
Data set [3] deals with EKC/KEOPS complex subunit TP53RK (Homo sapiens, UniProt Q96S44). Put plainly: Inhibition of PRPK in human HeLa cells lysate pre incubated for 15 mins followed by ADP acyl phosphate probe addition and measured after 10 mins by LC-MS/MS analysis. Format: subcellular.
Sequence of EKC/KEOPS complex subunit TP53RK (Q96S44 whole entry, the tested form may be a part, one chain of several): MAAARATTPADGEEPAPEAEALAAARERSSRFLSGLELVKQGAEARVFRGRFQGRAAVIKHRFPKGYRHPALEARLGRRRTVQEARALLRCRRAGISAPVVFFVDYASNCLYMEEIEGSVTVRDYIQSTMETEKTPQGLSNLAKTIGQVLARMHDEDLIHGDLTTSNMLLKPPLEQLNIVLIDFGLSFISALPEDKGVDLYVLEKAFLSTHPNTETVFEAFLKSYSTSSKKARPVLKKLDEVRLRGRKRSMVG
Data set [4] addresses T1, Ribosomal protein S6 kinase alpha-1. Put plainly: Inhibition of RSK1 domain 2 K2 site in human HeLa cells lysate at 50 uM pre incubated for 15 mins followed by ADP acyl phosphate probe addition and measured after 10 mins by LC-MS/MS analysis relative to control. It is filed as subcellular. The following applies: time 25.0 min.
Data set [5] has as its target Ribosomal protein S6 kinase alpha-3 (Homo sapiens, UniProt P51812). Put plainly: Inhibition of RSK2 domain 2 in human HeLa cells lysate at 10 uM pre incubated for 15 mins followed by ADP acyl phosphate probe addition and measured after 10 mins by LC-MS/MS analysis relative to control. Format: subcellular. Particulars: time 25.0 min.
In data set [6] the target is Macrophage-stimulating protein receptor (Homo sapiens, UniProt Q04912). Put plainly: Inhibition of RON in human HeLa cells lysate at 10 uM pre incubated for 15 mins followed by ADP acyl phosphate probe addition and measured after 10 mins by LC-MS/MS analysis relative to control. It is filed as subcellular. Particulars: time 25.0 min.
For data set [7], the target named is Cyclin-dependent kinase 16 (Homo sapiens, UniProt Q00536). Put plainly: Inhibition of PCTAIRE1 in human HeLa cells lysate at 10 uM pre incubated for 15 mins followed by ADP acyl phosphate probe addition and measured after 10 mins by LC-MS/MS analysis relative to control. Format: subcellular. Particulars: time 25.0 min.
In data set [8] the target is DNA-dependent protein kinase catalytic subunit (Homo sapiens, UniProt P78527). As to the kind of experiment: Inhibition of PRKDC in human HeLa cells lysate at 10 uM pre incubated for 15 mins followed by ADP acyl phosphate probe addition and measured after 10 mins by LC-MS/MS analysis relative to control. Format: subcellular. The following applies: time 25.0 min.
Sequence of DNA-dependent protein kinase catalytic subunit (P78527 whole entry): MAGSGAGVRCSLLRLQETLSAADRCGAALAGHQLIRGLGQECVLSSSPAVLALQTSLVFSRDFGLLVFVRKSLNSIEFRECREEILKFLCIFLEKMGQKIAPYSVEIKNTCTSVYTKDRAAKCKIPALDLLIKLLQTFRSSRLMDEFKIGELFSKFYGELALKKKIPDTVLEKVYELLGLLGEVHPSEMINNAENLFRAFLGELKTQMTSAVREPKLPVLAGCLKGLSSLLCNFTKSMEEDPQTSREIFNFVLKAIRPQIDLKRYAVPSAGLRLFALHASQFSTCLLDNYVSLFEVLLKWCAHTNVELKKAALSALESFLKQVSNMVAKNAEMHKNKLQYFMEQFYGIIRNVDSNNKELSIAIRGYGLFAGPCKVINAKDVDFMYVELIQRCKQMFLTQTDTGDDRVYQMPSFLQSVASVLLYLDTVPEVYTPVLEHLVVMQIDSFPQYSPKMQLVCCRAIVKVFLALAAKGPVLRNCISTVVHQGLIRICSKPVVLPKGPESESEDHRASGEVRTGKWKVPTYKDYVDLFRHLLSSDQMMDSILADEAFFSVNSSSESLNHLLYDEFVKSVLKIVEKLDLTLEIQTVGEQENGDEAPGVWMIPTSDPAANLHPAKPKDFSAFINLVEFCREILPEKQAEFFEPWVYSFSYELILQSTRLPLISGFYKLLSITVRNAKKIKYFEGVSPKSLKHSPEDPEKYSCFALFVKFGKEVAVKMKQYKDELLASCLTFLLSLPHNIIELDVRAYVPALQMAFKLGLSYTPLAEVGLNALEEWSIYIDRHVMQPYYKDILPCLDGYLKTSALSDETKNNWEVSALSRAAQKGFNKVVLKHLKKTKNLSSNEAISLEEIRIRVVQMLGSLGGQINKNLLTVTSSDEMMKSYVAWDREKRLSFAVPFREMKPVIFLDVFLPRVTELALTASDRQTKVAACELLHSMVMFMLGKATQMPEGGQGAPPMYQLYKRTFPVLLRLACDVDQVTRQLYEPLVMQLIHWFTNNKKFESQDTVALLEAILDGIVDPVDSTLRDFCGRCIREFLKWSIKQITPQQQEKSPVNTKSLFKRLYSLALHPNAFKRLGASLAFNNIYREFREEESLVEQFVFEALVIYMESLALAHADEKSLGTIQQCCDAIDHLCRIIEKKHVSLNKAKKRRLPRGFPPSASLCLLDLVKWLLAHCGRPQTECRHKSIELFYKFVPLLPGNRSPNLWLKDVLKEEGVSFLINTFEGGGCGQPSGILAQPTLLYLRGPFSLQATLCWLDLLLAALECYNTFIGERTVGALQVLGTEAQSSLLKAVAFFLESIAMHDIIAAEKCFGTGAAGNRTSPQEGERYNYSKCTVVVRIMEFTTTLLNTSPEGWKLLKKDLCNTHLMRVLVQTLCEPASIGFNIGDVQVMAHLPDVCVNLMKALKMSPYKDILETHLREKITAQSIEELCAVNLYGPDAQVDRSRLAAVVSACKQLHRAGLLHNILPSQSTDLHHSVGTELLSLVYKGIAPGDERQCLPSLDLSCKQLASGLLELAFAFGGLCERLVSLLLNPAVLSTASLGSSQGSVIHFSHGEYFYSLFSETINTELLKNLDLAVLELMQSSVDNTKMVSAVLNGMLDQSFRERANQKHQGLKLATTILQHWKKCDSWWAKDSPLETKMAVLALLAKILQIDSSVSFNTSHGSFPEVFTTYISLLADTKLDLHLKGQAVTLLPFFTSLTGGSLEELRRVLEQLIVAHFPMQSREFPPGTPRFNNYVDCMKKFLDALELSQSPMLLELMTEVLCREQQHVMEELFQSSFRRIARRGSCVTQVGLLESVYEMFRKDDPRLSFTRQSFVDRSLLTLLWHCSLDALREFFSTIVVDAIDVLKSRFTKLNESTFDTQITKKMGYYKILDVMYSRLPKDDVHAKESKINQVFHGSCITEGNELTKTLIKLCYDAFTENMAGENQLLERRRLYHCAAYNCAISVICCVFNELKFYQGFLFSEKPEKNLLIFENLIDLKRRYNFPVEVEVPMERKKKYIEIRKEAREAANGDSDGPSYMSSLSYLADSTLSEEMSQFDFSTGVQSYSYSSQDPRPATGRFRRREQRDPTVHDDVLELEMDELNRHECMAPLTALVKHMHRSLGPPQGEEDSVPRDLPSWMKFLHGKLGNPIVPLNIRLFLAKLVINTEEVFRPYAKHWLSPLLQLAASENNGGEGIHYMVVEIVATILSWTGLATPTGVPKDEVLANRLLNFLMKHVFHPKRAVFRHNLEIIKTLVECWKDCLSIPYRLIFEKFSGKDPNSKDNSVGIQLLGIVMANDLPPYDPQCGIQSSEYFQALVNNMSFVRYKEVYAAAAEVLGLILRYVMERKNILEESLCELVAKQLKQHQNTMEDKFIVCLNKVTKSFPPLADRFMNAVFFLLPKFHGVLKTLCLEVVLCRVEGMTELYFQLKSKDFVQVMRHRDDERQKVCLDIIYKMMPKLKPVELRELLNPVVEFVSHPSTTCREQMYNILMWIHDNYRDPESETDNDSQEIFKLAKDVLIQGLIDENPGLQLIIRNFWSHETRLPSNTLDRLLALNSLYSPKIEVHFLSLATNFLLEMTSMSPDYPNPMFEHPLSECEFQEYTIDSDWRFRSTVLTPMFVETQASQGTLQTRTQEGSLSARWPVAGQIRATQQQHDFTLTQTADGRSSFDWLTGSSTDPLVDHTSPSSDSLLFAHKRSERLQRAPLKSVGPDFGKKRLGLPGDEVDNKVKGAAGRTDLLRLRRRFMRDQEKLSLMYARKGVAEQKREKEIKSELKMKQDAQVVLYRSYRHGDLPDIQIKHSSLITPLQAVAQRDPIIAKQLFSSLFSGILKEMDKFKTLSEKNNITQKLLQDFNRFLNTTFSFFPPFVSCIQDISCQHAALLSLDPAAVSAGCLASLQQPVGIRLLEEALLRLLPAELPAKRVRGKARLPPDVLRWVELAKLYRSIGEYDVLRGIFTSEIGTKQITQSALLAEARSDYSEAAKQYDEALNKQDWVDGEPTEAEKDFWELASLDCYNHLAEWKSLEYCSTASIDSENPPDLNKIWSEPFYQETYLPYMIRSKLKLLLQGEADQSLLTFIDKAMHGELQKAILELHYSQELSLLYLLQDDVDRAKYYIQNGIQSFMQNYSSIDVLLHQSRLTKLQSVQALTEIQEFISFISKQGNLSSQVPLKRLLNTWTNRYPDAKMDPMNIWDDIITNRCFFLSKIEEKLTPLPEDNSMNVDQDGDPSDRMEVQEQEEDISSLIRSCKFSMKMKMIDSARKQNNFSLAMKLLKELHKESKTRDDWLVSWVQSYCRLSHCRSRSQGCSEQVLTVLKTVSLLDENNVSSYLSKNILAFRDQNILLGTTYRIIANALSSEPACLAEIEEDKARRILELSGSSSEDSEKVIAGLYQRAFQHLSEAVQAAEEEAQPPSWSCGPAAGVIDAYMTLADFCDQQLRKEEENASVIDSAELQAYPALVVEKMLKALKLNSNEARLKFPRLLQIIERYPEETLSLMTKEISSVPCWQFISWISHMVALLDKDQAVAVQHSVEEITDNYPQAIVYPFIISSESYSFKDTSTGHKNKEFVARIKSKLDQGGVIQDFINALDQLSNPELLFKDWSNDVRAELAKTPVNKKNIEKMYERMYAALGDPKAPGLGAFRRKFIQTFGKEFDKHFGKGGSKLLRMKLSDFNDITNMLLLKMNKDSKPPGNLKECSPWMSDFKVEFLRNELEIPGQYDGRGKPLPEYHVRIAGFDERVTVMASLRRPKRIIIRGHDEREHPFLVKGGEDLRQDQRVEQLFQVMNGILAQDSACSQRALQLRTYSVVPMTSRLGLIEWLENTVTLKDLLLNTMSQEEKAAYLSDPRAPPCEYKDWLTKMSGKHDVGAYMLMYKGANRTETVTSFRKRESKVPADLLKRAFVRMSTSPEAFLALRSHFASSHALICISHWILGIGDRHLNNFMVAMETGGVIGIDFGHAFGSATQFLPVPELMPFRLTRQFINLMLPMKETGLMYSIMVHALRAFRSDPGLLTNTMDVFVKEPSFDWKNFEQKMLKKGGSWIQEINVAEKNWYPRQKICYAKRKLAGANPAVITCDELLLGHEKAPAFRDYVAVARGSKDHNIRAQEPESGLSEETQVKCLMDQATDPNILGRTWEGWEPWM
The target of data set [9] is Serine/threonine-protein kinase 38-like (Homo sapiens, UniProt Q9Y2H1). As to the kind of experiment: Inhibition of NDR2 in human HeLa cells lysate at 2 uM pre incubated for 15 mins followed by ADP acyl phosphate probe addition and measured after 10 mins by LC-MS/MS analysis relative to control. It is filed as subcellular. The following applies: time 25.0 min.
The target in data set [10] is T2, Serine/threonine-protein kinase Sgk3 (Homo sapiens) (UniProt Q96BR1).
T2 sequence (whole entry): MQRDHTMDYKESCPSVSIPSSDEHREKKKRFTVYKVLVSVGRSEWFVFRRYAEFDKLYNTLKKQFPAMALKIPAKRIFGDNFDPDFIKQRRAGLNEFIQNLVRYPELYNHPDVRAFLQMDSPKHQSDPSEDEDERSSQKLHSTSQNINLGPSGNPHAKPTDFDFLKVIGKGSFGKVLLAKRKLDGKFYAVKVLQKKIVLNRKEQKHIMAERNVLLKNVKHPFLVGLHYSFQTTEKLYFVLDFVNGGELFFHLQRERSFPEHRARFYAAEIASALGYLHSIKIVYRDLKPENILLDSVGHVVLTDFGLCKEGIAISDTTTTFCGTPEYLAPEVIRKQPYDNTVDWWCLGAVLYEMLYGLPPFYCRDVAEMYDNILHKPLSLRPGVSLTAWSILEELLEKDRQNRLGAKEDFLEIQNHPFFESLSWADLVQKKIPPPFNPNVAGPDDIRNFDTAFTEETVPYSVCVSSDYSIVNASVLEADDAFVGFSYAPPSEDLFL
As to the kind of experiment: Inhibition of SGK3 in human HeLa cells lysate at 50 uM pre incubated for 15 mins followed by ATP acyl phosphate probe addition and measured after 10 mins by LC-MS/MS analysis relative to control. It is filed as subcellular. Particulars: time 25.0 min.

For data set [11], the target named is Interleukin-1 receptor-associated kinase 1 (Homo sapiens, UniProt P51617). As to the kind of experiment: Inhibition of IRAK1 in human HeLa cells lysate at 50 uM pre incubated for 15 mins followed by ATP acyl phosphate probe addition and measured after 10 mins by LC-MS/MS analysis relative to control. It is filed as subcellular. Particulars: time 25.0 min.
The target in data set [12] is T3, Interleukin-1 receptor-associated kinase 4 (Homo sapiens) (UniProt Q9NWZ3).
T3 sequence (whole entry): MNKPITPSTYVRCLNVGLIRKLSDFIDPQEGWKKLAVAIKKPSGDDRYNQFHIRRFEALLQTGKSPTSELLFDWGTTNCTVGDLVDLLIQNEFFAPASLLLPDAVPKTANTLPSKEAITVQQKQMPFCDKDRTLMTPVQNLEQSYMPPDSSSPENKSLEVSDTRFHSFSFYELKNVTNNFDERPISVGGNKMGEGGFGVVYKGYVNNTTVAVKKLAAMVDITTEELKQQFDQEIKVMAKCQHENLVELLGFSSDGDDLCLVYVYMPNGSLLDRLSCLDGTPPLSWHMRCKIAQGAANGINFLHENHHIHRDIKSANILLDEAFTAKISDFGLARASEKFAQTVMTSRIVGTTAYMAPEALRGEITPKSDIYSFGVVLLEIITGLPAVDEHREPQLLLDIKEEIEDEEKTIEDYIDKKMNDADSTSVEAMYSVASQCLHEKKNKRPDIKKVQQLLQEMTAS
As to the kind of experiment: Inhibition of IRAK4 in human HeLa cells lysate at 10 uM pre incubated for 15 mins followed by ATP acyl phosphate probe addition and measured after 10 mins by LC-MS/MS analysis relative to control. Format: subcellular. The following applies: time 25.0 min.

Data set [13] in a line: Inhibition of MAP3K2/3 in human HeLa cells lysate at 10 uM pre incubated for 15 mins followed by ATP acyl phosphate probe addition and measured after 10 mins by LC-MS/MS analysis relative to control. The following applies: 25 min, condition cancer.
Data set [14] is described as follows: Inhibition of PKD1/2 in human HeLa cells lysate at 2 uM pre incubated for 15 mins followed by ATP acyl phosphate probe addition and measured after 10 mins by LC-MS/MS analysis relative to control. The following applies: 25 min, condition cancer.
The nature of data set [15]: AUCinfinity in Sprague-Dawley rat at 2 mg/kg, po measured up to 8 hrs by LC-MS/MS analysis. Format: ADME, organism-based. The following applies: in vivo. Put shortly:
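Sprague-Dawley rats given one intravenous dose or one oral dose of 2 mg/kg. Plasma drug concentrations were followed over time, with samples taken out to 8 hr after dosing. PK parameters (clearance, volume of distribution, half-life, oral bioavailability, Cmax) were calculated from these concentration–time data.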

The next data set deals with Lewis lung carcinoma. As to the kind of experiment: Antitumor activity against mouse LL2 cells allografted in C57Bl/6 mouse assessed as decrease in BrdU incorporation in cell nuclei in tumor at 50 mg/kg, ip by fluorescence microscopic analysis. It is filed as functional, organism-based. The method, boiled down: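 HeLa or LL/2 tumor sections from treated and control xenograft mice were stained with anti-BrdU antibody and DAPI and imaged by fluorescence microscopy. n = 6 mice, 9 slices.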
On the technique in general: Uptake of a labelled nucleoside into DNA is a usual measure of proliferation.

Activity calls are given as the source filed them. No cut-off for these calls is given here.

T1 sequence (Q15418 whole entry, the tested form may be a part): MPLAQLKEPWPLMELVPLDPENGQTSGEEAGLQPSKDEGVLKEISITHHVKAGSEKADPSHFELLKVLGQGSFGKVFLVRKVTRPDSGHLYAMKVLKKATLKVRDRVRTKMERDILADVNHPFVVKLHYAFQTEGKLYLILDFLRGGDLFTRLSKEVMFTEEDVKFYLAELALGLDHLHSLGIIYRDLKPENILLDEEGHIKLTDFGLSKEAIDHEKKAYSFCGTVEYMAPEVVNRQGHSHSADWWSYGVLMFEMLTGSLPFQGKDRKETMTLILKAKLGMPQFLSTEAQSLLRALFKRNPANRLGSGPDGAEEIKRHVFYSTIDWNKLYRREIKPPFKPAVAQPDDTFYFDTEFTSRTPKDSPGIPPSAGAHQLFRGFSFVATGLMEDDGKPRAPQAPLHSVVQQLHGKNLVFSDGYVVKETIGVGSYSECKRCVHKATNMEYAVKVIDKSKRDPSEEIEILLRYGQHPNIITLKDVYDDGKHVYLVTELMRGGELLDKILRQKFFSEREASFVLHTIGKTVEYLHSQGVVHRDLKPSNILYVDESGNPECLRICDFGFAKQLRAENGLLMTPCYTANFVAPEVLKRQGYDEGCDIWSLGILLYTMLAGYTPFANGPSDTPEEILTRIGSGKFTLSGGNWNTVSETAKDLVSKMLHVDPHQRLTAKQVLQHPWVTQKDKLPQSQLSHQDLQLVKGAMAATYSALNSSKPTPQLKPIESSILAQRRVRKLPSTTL

For the compound `CCOc1cc(N2CCC(O)CC2)ccc1Nc1ncc2c(n1)N(C)c1ccccc1C(=O)N2C`, the half-inhibitory concentration (IC50) was 26 µM in [1], greater than 50 µM against Ephrin type-B receptor 4, greater than 50 µM in data set [2] and greater than 50 µM in data set [3]. Also, the inhibition was 65.6% in data set [4]; -5.7% in data set [5]; 24.9% in data set [6]; 20.8% in [7]; -4.8% in data set [8]; 11.7% in data set [9]. Further, the inhibition in data set [10] was -0.9%; in [11], -8.3%; in data set [12] it was 10.5%. The inhibition at 10 µM in data set [13] was -7.8%. Besides, the inhibition at 2 µM in data set [14] came out at 27.1%. Also, in data set [15], the AUC(0-inf) came to 1.9 µM·h. Further, the result in the data set on Lewis lung carcinoma was Active.
